Compound activity (PubChem BioAssay)
This excerpt belongs to a sample that is enriched for hits.
PostGolgi yeast: growth inhibition of a yeast mutant, post-Golgi transport screen; post-Golgi transport phenotypic cell assay; 98,000 tested, 0.9% active; inhibition, % at 10 µM; AID 739;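 note: yeast cells grown in 1536-well plates; yeast grown about 18 h at 30C before absorbance read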
Yeast growth inh: yeast BB579 growth reduction in restrictive medium | S. cerevisiae BB579 growth, OD615, 48 h | inhibition, % at 10 µM | 140,000 tested, 0.51% active;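 active = inhibition above a set limit, 3 SD over the mean compound inhibition, cut at about 44% in these data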
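test system = yeast BB579 (DeaD) | buffer or medium = restrictive CSMM-D medium | doses = single compound dose of 10 µM, 0.25% DMSO final | times = 4 h preincubation and 48 h exposure at 30 °C | technique = culture absorbance at 615 nm | benchmarks = amphotericin B 10 µg/mL, positive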
Yeast lifespan up: extends the lifespan of yeast | S. cerevisiae growth with nicotinamide, OD615; deaD strain in restrictive glucose medium | inhibition of the nicotinamide effect, % at 10 µM | 130,000 tested, 0.68% active | AID 775;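 active = inhibition above a set limit, placed 3 SD over the median of all compounds, cut at about 26% in these data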;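 note: 0% = nicotinamide-treated wells and 100% = cells grown without nicotinamide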
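Test system: DeaD-strain S. cerevisiae / Buffer or medium: restrictive glucose medium / Also added: nicotinamide 1.5 mM / Doses: one concentration, 10 µM, DMSO 0.25% / Schedule: 48 h at 30 °C / Signal: OD615 measurement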
PostGolgi ctrl: yeast control strain growth, post-Golgi counter-screen; efflux-deficient yeast background strain, growth absorbance A615, 16 h; 98,000 tested, 5% active; inhibition, % at 10 µM
Numbers without * were called inactive; nt = not tested or not shown. Cut-off read from the data, not from the text of the source, unless noted: active = inhibition above about 30%; inactive = the rest.

SMILES	PostGolgi yeast	Yeast growth inh	Yeast lifespan up	PostGolgi ctrl
CCNc1nc(N2CCOCC2)nc(N(c2ccccc2)c2ccccc2)n1	-4.8	-30.4	-5.0	9.4
CC(C)n1cc(/C=C(\C#N)S(=O)(=O)c2ccccc2)c2ccccc21	-0.1	-15.7	-7.9	36.2*
Cc1ccc(C(C2=C(O)CC(C)(C)CC2=O)C2C(=O)CC(C)(C)CC2=O)o1 (centres undefined)	5.0	-12.2	43.6*	23.3
COc1ccccc1N(CC(=O)NC(C)(C)C)S(=O)(=O)c1cccs1	nt	2.5	-1.6	nt
O=C(Nc1ccccc1)OC1CCC2CC1CCC2OC(=O)Nc1ccccc1 (centres undefined)	nt	-11.0	-1.0	nt
Cc1cc(C)n(-c2nc(NCCC(C)C)c3c4c(sc3n2)COC(C)(C)C4)n1	-5.1	-16.5	-16.0	32.6*
Cc1cc(C(=O)CN(Cc2ccc(F)cc2)S(=O)(=O)c2ccc3c(c2)OCCO3)c(C)n1C	19.8	-37.7	-4.1	5.2
Cc1cc(=O)[nH]c(Nc2c(C)n(C)n(-c3ccccc3)c2=O)n1	-3.1	-29.7	-1.9	-7.8
Cc1ccc(S(=O)(=O)NNC(=O)NC23CC4CC(CC(C4)C2)C3)cc1	nt	-33.5	4.0	nt
CCCCN(CC)CCNc1c(NC2CCN(C(=O)OCC)CC2)c(=O)c1=O	-3.7	-15.5	-5.8	35.8*
CCC(Cc1ccccc1)NC(=O)C1CCC(CNc2c(N3CCCC3)c(=O)c2=O)CC1 (centres undefined)	-7.8	-16.5	-8.3	3.5
NC(=O)c1cc2cc(Cl)ccc2oc1=Nc1cccc(C(F)(F)F)c1	nt	-31.6	4.4	nt
O=Cc1c(Sc2ccccn2)nc2ccccn2c1=O	nt	-0.2	nt	nt
Cc1cc(C)nc(SCc2ccc(C(=O)N/N=C/C3CCCCC3)cc2)n1	nt	-30.6	-1.1	nt
O=C(CS(=O)c1ccc(C(F)(F)F)cc1[N+](=O)[O-])Oc1ccccc1 (centres undefined)	1.0	-36.3	40.4*	28.1
COCCNC(=O)c1ccc2c(c1)NC(=O)CS2	0.5	-3.6	-20.4	0.4
CCOC(=O)C1=C(c2cccc(Oc3ccccc3)c2)NC(=S)NC1C (centres undefined)	7.7	-60.3	-7.1	25.4
CCC(C)NC(=O)C1CCN(S(=O)(=O)c2cccs2)CC1 (centres undefined)	-3.4	0.1	-11.0	3.4
COc1cccc(OCc2cc(/C=N/NC(=O)c3ccn[nH]3)ccc2OC)c1	-0.6	-43.8	-10.3	33.4*
CN(C)c1ccc(-c2nn3c(C4CCCCC4)nnc3s2)cc1	-0.2	-25.7	-16.3	19.9
CCOc1ccc(NC(=O)c2ccco2)c([N+](=O)[O-])c1	nt	-12.4	-8.4	nt
COc1cc(-c2nn3c(COc4ccccc4)nnc3s2)cc(OC)c1OC	4.0	-60.5	-17.4	12.2
c1ccc(-c2cc(N3CCOCC3)nc3ccccc23)cc1	12.7	-54.9	94.2*	22.9
O=C(OCc1cc2ccccc2[nH]c1=O)C1CCCO1 (centres undefined)	0.0	-57.6	-1.9	7.8
CCCn1c(NC(=O)C2CCN(S(=O)(=O)c3cccs3)CC2)nc2ccccc21	0.9	-43.8	-18.2	32.2*
SMILES	PostGolgi yeast	Yeast growth inh	Yeast lifespan up	PostGolgi ctrl
COc1ccc(CSc2nnc(Cc3sc(-c4ccccc4)nc3-c3ccccc3)o2)cc1	-0.6	-102.4	0.2	11.9
CC1CCN(c2ccc(N3C(=O)C4CCCCC4C3=O)cc2[N+](=O)[O-])CC1 (centres undefined)	nt	-38.6	3.1	nt
CCCn1c(CN2CCN(C(=O)c3ccco3)CC2)nc2c1c(=O)n(C)c(=O)n2C	5.8	-19.4	-2.5	35.4*
O=S(=O)(c1cccs1)N1CCN(CC(O)COc2cc(Cl)ccc2Cl)CC1 (centres undefined)	2.2	-34.2	-0.1	32.8*
Cc1ccc(CN2C(=O)CCSc3ccc(Cl)cc32)cc1	3.8	-44.5	-17.7	45.8*
Cc1ccc(-c2cc(-c3cccc(F)c3)n[nH]2)c(O)c1	-7.3	-10.7	-10.5	42.6*
Cc1ccc(N/C(C(Cl)=C(Cl)Cl)=C(/Cl)[N+](=O)[O-])c(C)c1	nt	-57.3	48.2*	nt
COc1cc(Cl)c(C)cc1NC(=O)COc1ccccc1[N+](=O)[O-]	3.5	-11.3	-5.4	0.9
Cc1ccc(C)n1-n1c(C)nc2sc3c(c2c1=O)CCCCC3	-1.6	-62.5	5.3	50.4*
COc1ccc(O)c(-c2cc(-c3cccc(Br)c3)n[nH]2)c1	92.9*	9.4	-20.9	74.3*
Cc1cc(C(C)(C)C)oc1C(=O)N(CC(=O)NC1CCCC1)Cc1ccccc1Cl	-5.8	-50.2	-19.3	30.8*
OC(c1ccccc1)(c1ccc(F)cc1)C(c1ccccc1)N1CCOCC1 (centres undefined)	7.4	-59.6	1.1	30.7*
N#Cc1cc2ccccc2nc1SCC(=O)Nc1ccc(S(=O)(=O)N2CCCC2)cc1	-13.2	-43.7	-11.0	0.8
CCCCn1c(CN2CCN(C(=O)c3ccco3)CC2)nc2c1c(=O)n(C)c(=O)n2C	3.5	22.1	-9.1	-9.7
O=C(NCc1ccccc1)N1CCN(c2ccccc2F)CC1	3.5	-36.0	-4.8	31.4*
COc1ccc(C)cc1N1C(=N)/C(=C2/Nc3ccccc3S2)C(c2ccccc2)C1=O (centres undefined)	nt	-53.6	25.6	nt
Cc1cc(-n2ccc(=O)[nH]c2=O)nc(-c2ccccc2)n1	0.6	-36.9	-25.8	31.1*
COc1cccc(C(=O)Nc2cccc(SC)c2)c1	13.5	-28.0	-32.5	30.2*
Clc1ccccc1-c1nnc2sc(-c3ccccn3)nn12	nt	-10.6	nt	nt
COc1ccc(OCCNC2CCCC2)cc1	nt	70.6*	5.6	nt
c1ccc2c(N3CCCCCC3)nc(-c3ccncc3)nc2c1	26.8	-13.8	-7.8	67.8*
O=C(NC1CCCCC1)Sc1ccc(Cl)cc1	1.9	52.1*	-19.4	-0.5
Cc1ccc(NC(=O)c2cc(N3C(=O)C=CC3=O)ccc2Cl)cc1C	nt	-37.2	2.7	nt
CC(C)CCNC(=O)C12CN(Cc3ccccc3)CC1C(c1ccc([N+](=O)[O-])cc1)=NO2 (centres undefined)	-1.4	-27.1	-17.9	16.6
O=C(CC1(O)C(=O)N(Cc2ccccc2Cl)c2ccccc21)c1ccco1 (centres undefined)	-2.6	-38.5	-9.0	33.9*
SMILES	PostGolgi yeast	Yeast growth inh	Yeast lifespan up	PostGolgi ctrl
CCCc1cc(C(=O)NC2CCCCC2)no1	-3.5	43.3*	0.3	1.5
CN(C)c1oc(-c2ccccc2Cl)nc1C#N	-13.7	7.3	-16.6	-4.5
Cn1c(=O)c2c(nc(CN3CCN(C(=O)c4ccco4)CC3)n2CCCc2ccccc2)n(C)c1=O	-2.7	23.0	-2.6	31.9*
O=C(Nc1ccc(Cl)c(Cl)c1)N(CCCN1CCOCC1)Cc1cccs1	14.7	10.6	-10.7	30.6*
O/N=C(\c1ccc(Cl)cc1Cl)c1ncc(C(F)(F)F)cc1Cl	-0.2	-34.6	0.6	59.2*
CCOC(=O)c1ccc(NC(=O)COc2ccc(S(=O)(=O)NC(C)CC)cc2)cc1 (centres undefined)	-22.8	-34.0	-2.4	-2.6
COc1ccc(NC(=O)[C@@H](NC(=O)c2ccccc2)C(C)C)cc1S(=O)(=O)N1CCCCC1	nt	-24.6	-5.1	nt
